GASC1 inh – blocks human GASC-1 (KDM4C) demethylase activity. GST-KDM4C 2-372, H3K9me3 peptide, LANCE TR-FRET. inhibition, % at 12.5 µM. 96,000 tested, 0.15% active;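 active means mean replicate inhibition above about 25%, with at least 55% of replicates also reaching it, limit read from the data, passing the limit was not always enough; inconclusive means only one of those two conditions met; inactive means neither condition met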
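Assay system: GST-GASC-1 enzyme fragment 2-372 | Amount: 10 nM enzyme | Medium: HEPES buffer, pH 7.5, plus ascorbate | Reagent: H3K9me3 peptide substrate, Fe(II), 2-oxoglutarate | Doses: Single-point compound screen | Incubation: 30 min demethylation and 1 h detection at room temperature | Measured by: LANCE TR-FRET, excitation 340 nm, emissions 618 and 671 nm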
IDH1 mut inh – inhibitors of human IDH1 R132H. 70,000 tested, 0.18% active. IDH1 R132H reductase, diaphorase/resazurin fluorescence, 60 min. inhibition, % at 10 µM; in the data active means inhibition above about 34%; inconclusive means no clear call, values can overlap the other calls; inactive means below about 11%;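 further: 0% = DMSO and 100% = no enzyme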
Target sequence (O75874 whole entry R132H): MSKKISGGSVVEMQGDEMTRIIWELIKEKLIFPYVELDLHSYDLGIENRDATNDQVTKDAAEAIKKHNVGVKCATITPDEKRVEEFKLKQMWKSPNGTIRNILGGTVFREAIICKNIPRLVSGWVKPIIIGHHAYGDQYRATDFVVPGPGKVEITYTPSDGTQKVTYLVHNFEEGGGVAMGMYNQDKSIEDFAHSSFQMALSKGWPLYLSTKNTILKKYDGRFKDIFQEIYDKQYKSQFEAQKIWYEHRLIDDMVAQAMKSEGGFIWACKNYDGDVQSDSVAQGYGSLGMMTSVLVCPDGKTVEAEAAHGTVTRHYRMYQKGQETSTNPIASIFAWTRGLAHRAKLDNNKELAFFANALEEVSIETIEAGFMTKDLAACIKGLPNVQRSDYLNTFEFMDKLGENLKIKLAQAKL
Pf Dd2 growth – P. falciparum Dd2 growth inhibition; SYBR Green, 72 h; hits give low values; activity change, % at 10 µM; 94,000 tested, 2.3% active; in the data active means activity change below about -80%; inconclusive means no clear call, values can overlap the other calls
T cruzi growth-1 – blocks T. cruzi growth in NIH3T3 culture | T. cruzi beta-gal in NIH3T3, GalScreen luminescence, 90 h | inhibition, % at 8.34 µM | 77,000 tested, 5.9% active;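 active means mean inhibition above about 93%, with at least 55% of replicates each passing it, limit read from the data, passing the limit was not always enough; inconclusive means only one of those two conditions holds; inactive means neither condition holds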
T cruzi growth-2 – inhibitors of T. cruzi proliferation. shares compounds with T cruzi growth-1. T. cruzi beta-gal in NIH3T3, GalScreen luminescence, 90 h. inhibition, % at 8.35 µM. 5,600 tested, 72% active. AID 651739;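 active means mean replicate inhibition above about 95% and at least 55% of replicates individually reaching it, limit read from the data; inconclusive means only one of the two criteria is met; inactive means neither criterion is met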
T cruzi growth-3 – blocks T. cruzi growth in NIH3T3 host cells; 5,600 tested, 21% active; shares compounds with T cruzi growth-1; T. cruzi beta-gal in NIH3T3, GalScreen luminescence, 90 h; inhibition, % at 2.09 µM;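 active means mean inhibition above about 95%, with at least 55% of replicates also reaching it, limit read from the data; inconclusive means meets just one of the two conditions; inactive means meets neither condition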;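 further: plate controls were neutral control median for no effect and positive control median for full effect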
NIH3T3 tox – NIH/3T3 (mouse) viability loss; shares compounds with T cruzi growth-1; NIH/3T3 viability, CellTiter-Glo ATP luminescence, 90 h; cytotoxicity (signal decrease), % at 8.35 µM; 5,600 tested, 14% active;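 active means mean signal decrease across replicates above about 35% based on untreated-well scatter, with enough replicates individually passing, limit read from the data; inconclusive means no rule stated though some were filed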;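 further: 0% = median of neutral control wells and 100% = median of positive control wells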
3T3 cytotox 2 – NIH/3T3 (mouse) viability loss | shares compounds with T cruzi growth-1 | NIH/3T3 viability, CellTiter-Glo ATP luminescence, 90 h | inhibition, % at 24.9 µM | 5,600 tested, 56% active;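 active means mean loss of cell viability signal at or above a set limit, and enough replicates individually reaching it; inconclusive means meets only the mean limit or only the replicate share; inactive means meets neither condition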;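 further: 0% = median of neutral control wells and 100% = median of positive control wells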
Numbers without * were called inactive; ? = inconclusive; nt = no result shown. Hits are enriched below; roughly 5.9% of the tested compounds scored in any of these assays.

SMILES | GASC1 inh | IDH1 mut inh | Pf Dd2 growth | T cruzi growth-1 | T cruzi growth-2 | T cruzi growth-3 | NIH3T3 tox | 3T3 cytotox 2
Cc1cnc(N(C(=O)c2c(-c3ccccc3)noc2C)C(=O)c2c(-c3ccccc3)noc2C)c(C)n1 | nt | 2 | nt | nt | nt | nt | nt | nt
O=C(CC(NC1CCCCC1)C(=O)O)Nc1cccc(Cl)c1 (stereo not given) | nt | 0 | nt | nt | nt | nt | nt | nt
CC(C)C#Cc1ccc2c(c1)O[C@H](CN(C)Cc1ccccc1)[C@H](C)CN([C@H](C)CO)S2(=O)=O | 2 | 0 | -54 | 105* | 102* | 78 | 8 | 103*
C[C@@H]1CN([C@H](C)CO)C(=O)c2cccc(NC(=O)c3nc4ccccc4s3)c2O[C@H]1CN(C)Cc1ccc(C(=O)O)cc1 | 0 | nt | -11 | 31 | nt | nt | nt | nt
COc1ccc(-c2ccc([C@H]3[C@H](C#N)N(C(=O)NC4CCCC4)[C@H]3CO)cc2)cc1 | nt | nt | -35 | ? | 80 | 28 | 13 | 25
CC(C)CC#Cc1ccc2c(c1)O[C@H](CN(C)Cc1cncnc1)[C@@H](C)CN([C@@H](C)CO)S2(=O)=O | 1 | -1 | -31 | 111* | 101* | 101* | ? | 98*
C[C@@H]1CN([C@H](C)CO)S(=O)(=O)c2ccc(C#Cc3ccccn3)cc2O[C@@H]1CN(C)Cc1ccccc1 | -3 | -2 | -20 | 101* | 73 | 53 | 4 | 99*
COc1c(OC)c2c(C)cccc2oc1=O | nt | 0 | nt | nt | nt | nt | nt | nt
C[C@H]1CN([C@@H](C)CO)C(=O)c2cc(/C=C/c3ccccc3)cnc2O[C@@H]1CN(C)C(=O)C1CCC1 | -2 | 0 | -70 | ? | ? | 28 | 5 | 18
COc1cccc(S(=O)(=O)N(C)C[C@H]2Oc3ncc(C#CC(C)C)cc3C(=O)N([C@H](C)CO)C[C@@H]2C)c1 | 0 | -1 | -72 | 65 | nt | nt | nt | nt
COCC(=O)NC[C@@H]1[C@H](c2ccc(C3=CCCC3)cc2)[C@@H](CO)N1C(C)=O | 1 | nt | 10 | 108* | -26 | -22 | -2 | -2
OC[C@@H]1[C@H](c2ccc(C#Cc3cccnc3)cc2)[C@H]2CN(Cc3ccccc3F)CCCCN12 | -1 | nt | -75 | 114* | 102* | 113* | 50* | 104*
CS(=O)(=O)N(CC(=O)Nc1ccc(F)cc1)c1ccc(Cl)c(Cl)c1 | nt | 0 | nt | nt | nt | nt | nt | nt
Cc1ccc(C)c(N2CCN(C(=O)CN3CC(c4ccccc4)CC3=O)CC2)c1 (stereo not given) | nt | 0 | nt | nt | nt | nt | nt | nt
C[C@@H]1CN([C@@H](C)CO)S(=O)(=O)c2ccc(Br)cc2O[C@@H]1CN(C)S(=O)(=O)c1ccccc1 | 1 | 0 | 8 | nt | nt | nt | nt | nt
CC(C)CC#Cc1ccc2c(c1)O[C@H](CN(C)S(C)(=O)=O)[C@@H](C)CN([C@H](C)CO)S2(=O)=O | 10 | 0 | -1 | 46 | nt | nt | nt | nt
CCCC#Cc1ccc([C@@H]2[C@H]3CN(Cc4ccncc4)CCCCN3[C@H]2CO)cc1 | 2 | nt | -70 | ? | 96* | 17 | 37* | 106*
O=C(Nc1nccs1)[C@H]1[C@H](CO)[C@H]2Cn3c(ccc(-c4ccccc4)c3=O)[C@H]2N1CC1CCCC1 | 0 | nt | -22 | 98* | 106* | 57 | 27 | 64*
COCCn1c(SCC(=O)N2CCOCC2)nc2c(c1=O)SC(C)C2 (stereo not given) | nt | 1 | nt | nt | nt | nt | nt | nt
Cc1ccc(-c2noc(CCC(=O)Nc3cccc([N+](=O)[O-])c3)n2)cc1 | nt | -1 | nt | nt | nt | nt | nt | nt
CCCN(C)C[C@@H]1OCCCC[C@H](C)Oc2ccc(NC(=O)Nc3ccc(F)cc3)cc2C(=O)N([C@@H](C)CO)C[C@@H]1C | -1 | nt | -63 | 95* | 99* | 83 | 10 | 16
O=C(CCCN1C(=O)c2ccccc2C1=O)Nc1ccc(Br)cc1F | nt | 0 | nt | nt | nt | nt | nt | nt
Cc1ccc(S(=O)(=O)N2CC[C@@H]3[C@H]2c2cc(-c4ccccc4F)ccc2N[C@@H]3CO)cc1 | 0 | nt | 9 | ? | 99* | 76 | 38* | 100*

Source: PubChem BioAssay (Broad Institute)
